High-throughput results from PubChem.
HKDC1 inhibitor: blocks human hexokinase HKDC1 activity; Q2TB90; recombinant HKDC1, G6PDH/diaphorase resazurin coupled fluorescence; inhibition, % at 20 µM; 340,000 compounds, 0.16% hits; AID 493160;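 active = inhibition above about 35% when tested at 20 µM, limit read from the data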;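 also: plate controls were DMSO wells with enzyme for no effect and DMSO wells lacking enzyme for full effect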
Target sequence (Q2TB90 whole entry, looked up): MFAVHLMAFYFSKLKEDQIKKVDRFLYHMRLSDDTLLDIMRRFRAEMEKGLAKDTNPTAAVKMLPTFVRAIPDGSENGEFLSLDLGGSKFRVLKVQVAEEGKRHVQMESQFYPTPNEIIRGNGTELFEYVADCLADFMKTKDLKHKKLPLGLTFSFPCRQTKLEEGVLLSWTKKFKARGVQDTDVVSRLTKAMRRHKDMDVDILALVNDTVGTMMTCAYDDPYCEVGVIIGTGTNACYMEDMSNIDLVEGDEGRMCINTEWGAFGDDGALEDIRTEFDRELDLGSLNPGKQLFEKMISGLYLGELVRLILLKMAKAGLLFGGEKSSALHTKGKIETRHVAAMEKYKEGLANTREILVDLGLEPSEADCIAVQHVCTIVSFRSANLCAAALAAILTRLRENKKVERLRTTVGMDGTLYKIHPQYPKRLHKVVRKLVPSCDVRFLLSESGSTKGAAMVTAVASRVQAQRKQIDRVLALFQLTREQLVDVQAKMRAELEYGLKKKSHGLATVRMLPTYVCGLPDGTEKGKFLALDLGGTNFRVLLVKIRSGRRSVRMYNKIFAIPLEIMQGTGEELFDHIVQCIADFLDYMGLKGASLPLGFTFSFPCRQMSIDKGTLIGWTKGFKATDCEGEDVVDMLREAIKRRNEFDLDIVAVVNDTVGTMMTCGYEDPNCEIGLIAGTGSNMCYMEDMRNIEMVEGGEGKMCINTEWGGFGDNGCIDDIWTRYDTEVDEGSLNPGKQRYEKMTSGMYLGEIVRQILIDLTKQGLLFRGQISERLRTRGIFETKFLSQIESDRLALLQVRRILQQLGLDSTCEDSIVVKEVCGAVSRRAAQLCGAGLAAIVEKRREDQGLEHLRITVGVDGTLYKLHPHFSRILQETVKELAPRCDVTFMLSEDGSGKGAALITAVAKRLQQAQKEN
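Test system: recombinant HKDC1 (HK5) hexokinase enzyme, produced in-house; Amount: enzyme 5 µg/mL final; Buffer or medium: Tris pH 8.0 buffer with MgCl2, Tween-20, BSA, BME; Reagent: glucose and ATP substrates; Doses: 20 µM test compound, 1% DMSO; Incubation: 90 min reaction incubation at room temperature, dark; Detection: resorufin fluorescence at 613 nm.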
Diaph inh CS: inhibits diaphorase or chemically oxidizes, flagging diaphorase assay artifacts; 190,000 compounds, 0.69% hits; inhibition, % at 20 µM; diaphorase resazurin-to-resorufin fluorescence, NADH, 16 min; bacterial (C. kluyveri) enzyme, not human;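 active = primary screen inhibition at 20 µM above a set limit, cut at about 50% in these data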;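 also: plate controls were DMSO with full reaction for no effect and wells lacking NADH for full effect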
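Test system: bacterial diaphorase enzyme (C. kluyveri); Quantity: 0.14 U/mL diaphorase, enzyme working solution; Times: reaction incubation of 16 min at room temperature; Measured by: fluorescence of resorufin formed from resazurin, Ex 544/Em 590 nm; Benchmarks: positive control minus NADH, DMSO neutral control.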
PfGluPho inh: PfG6PD (Plasmodium falciparum) enzyme inhibition | AID 504690 | inhibition, % at 20 µM | 350,000 compounds, 0.78% hits | PfGluPho enzyme, NADPH resazurin-diaphorase fluorescence;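 active = inhibition reaching at least a set limit at 20 µM in the primary screen, cut at about 59% in these data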;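 also: 0% = DMSO wells with substrate and 100% = DMSO wells lacking glucose-6-phosphate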
Diaph act CS: activates diaphorase or chemically reduces, flagging diaphorase assay artifacts; Diaphorase/resazurin coupled assay, resorufin fluorescence, 16 min; stronger effect = higher value; 1 = vehicle wells, 0 = NADH-free wells; 190,000 compounds, 0.005% hits; AID 1229; activation factor at 20 µM;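 active = diaphorase activity raised at least twofold by the compound at 20 µM; inactive = activation factor below 2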
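Assay system: Purified diaphorase enzyme from Clostridium kluyveri | Amount: Enzyme 0.07 U/mL final | Dosing: Compound 20 µM once, DMSO 1% | Timing: 16 min reaction at room temperature | Detection: Fluorescence, excitation 544 nm and emission 590 nm | Evaluation: Higher resorufin formation from activation or reduction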
G6PDH CS: inhibits Leuconostoc G6PDH, flagging false hits in G6PDH-based assays; Purified L. mesenteroides G6PDH, diaphorase/resazurin coupled fluorescence, 45 min; inhibition, % at 5 µM; 200,000 compounds, 0.12% hits; AID 1020; in the data active = inhibition above about 50%
Numbers without * were called inactive; . = no result shown. Only some compounds are listed: those with a hit (about 1.3% of all), similar ones and a draw of the others.

SMILES	HKDC1 inhibitor	Diaph inh CS	PfGluPho inh	Diaph act CS	G6PDH CS
C=CCc1cccc2cc(C(=O)Nc3ccc(S(=O)(=O)Nc4nnc(CC)s4)cc3)c(=O)oc12	11	52*	-16	0.5	-22
O=C(Oc1ccc(/C=N/NC(=O)c2ccco2)cc1)c1ccccc1	1	.	-7	.	.
O=C1OC(c2ccc(O)cc2)(c2ccccc2O)c2ccccc21 (centres undefined)	0	.	-33	.	.
CC12CC(NC(=O)N1Cc1ccccc1)c1ccccc1O2 (centres undefined)	-2	0	8	1	13
CCN(CC)c1ccc2c(c1)CCCN2	.	59*	.	0.4	35
O=C(Nc1ccc(N2CCCC2)cc1)C(Cl)c1ccccc1 (centres undefined)	8	30	88*	0.7	1
C/C(=N\NC(=O)c1cc(-c2cccc([N+](=O)[O-])c2)n[nH]1)c1ccccc1O	1	9	-29	0.9	-8
N#CCCn1cc(/C=C2\NC(=S)N(c3ccccc3)C2=O)c(-c2ccc(F)cc2)n1	-4	85*	-7	0.2	16
O=C(NCCO)Nc1ccc2nc(-c3ccco3)c(-c3ccco3)nc2c1	.	74*	.	0.3	31
CCC(C)Sc1cc(C)c(C#N)c2nc3ccccc3n12 (centres undefined)	4	52*	11	0.5	15
Cc1ccc(C(=O)NC(=S)/C=C2\N(C)c3ccccc3C2(C)C)cc1	4	67*	12	0.3	1
O=C(OCC(=O)N1CCN(C(=O)c2ccco2)CC1)c1cc(-c2ccco2)nc2ccccc12	37*	38	46	0.6	5
Cc1cc2oc(=O)cc(-c3cc4ccccc4o3)c2cc1O	10	.	19	.	.
COc1ccc(CCNC(=O)CSc2nc3[nH]ncc3c(=O)n2-c2ccc(Cl)cc2Cl)cc1OC	26	73*	48	0.3	2
Cc1ccc(C(=O)Nc2ccc3nc(C)sc3c2)s1	-2	0	-3	1	4
CCc1ccc(C2C(C#N)=C(N)SC(N)=C2C#N)s1	13	15	16	0.9	20
S=c1[nH]nc(-c2cccnc2)n1/N=C/C=C/c1ccccc1	-3	52*	19	0.5	5
Cc1ccc(-c2n[nH]c(=S)n2/N=C/C=C/c2ccccc2[N+](=O)[O-])cc1	1	55*	28	0.4	1
Cc1cc(C)n(-c2nnc(N3CCN(c4ccc(F)cc4)CC3)nn2)n1	0	53*	-15	0.5	2
CCCCNC(=O)Oc1cc(CCl)on1	.	70*	.	0.3	7
COc1ccc(NC(=O)c2cnc(SC)n2-c2ccc(F)cc2)c(OC)c1	0	.	8	.	.
O=C(O)c1ccc(Cl)c2c1C1C=CCC1C(c1ccccn1)N2 (centres undefined)	.	56*	.	0.4	13
O=C(NNc1cccc(Cl)n1)Nc1ccc(Cl)cc1	-7	14	33	0.9	13
CCOC(=O)c1cc2c(=O)n3ccccc3nc2n(CCOC)c1=NC(=O)c1ccncc1	-8	7	-3	0.9	-6
CCN1/C(=C/c2ccc3cc(C)ccc3[n+]2CC)Sc2ccccc21	-27	-27	-11	1.3	-1
SMILES	HKDC1 inhibitor	Diaph inh CS	PfGluPho inh	Diaph act CS	G6PDH CS
Cc1ccc(Oc2nc3ccccn3c(=O)c2/C=C(\C#N)C(=O)NC2CCS(=O)(=O)C2)c(C)c1 (centres undefined)	-4	.	-1	.	.
Cc1cccc(-n2c(O)c(C=Nc3ccccc3-c3n[nH]c(=S)[nH]c3=O)c3ccccc3c2=O)n1	27	.	2	.	.
CCc1ccc2[nH]c(=O)c(C(c3nnnn3CCOC)N3CCN(c4ccc(F)cc4)CC3)cc2c1 (centres undefined)	2	24	8	0.8	5
Cc1ccccc1NC(=S)Nc1cccc2cnccc12	13	52*	35	0.5	21
CC(=O)N1CCN(C2=Nc3cccc4cccc2c34)CC1	8	34	26	0.7	56*
Cc1ccc(NC(=O)CN2C(=O)S/C(=C/c3ccc(O)c([N+](=O)[O-])c3)C2=O)cc1C	16	92*	-6	0.1	13
CC1CN(N=Cc2ccc([N+](=O)[O-])o2)C(=N)O1 (centres undefined)	3	.	-3	.	.
O=c1[nH]c2ccccc2c(O)c1O	-10	72*	75*	0.3	15
Cc1ccc(C2CC(c3ccccc3)=NN2C(=S)Nc2ccccc2)o1 (centres undefined)	10	76*	22	0.2	14
Nc1c(C(=O)Nc2ccc(Br)cc2)sc2nc(N3CCOCC3)c3c(c12)CCCC3	.	.	12	.	.
O=C1/C(=C/c2ccc(N3CCOCC3)o2)SC(=Nc2ccccc2)N1CCc1c[nH]c2ccccc12	10	16	77*	0.8	-1
O=C(CSc1ccc(-c2ccco2)nn1)c1cccc([N+](=O)[O-])c1	-12	63*	17	0.4	5
CCn1nnnc1-c1ccc(OC)c(S(=O)(=O)Nc2ccc(C)c(C)c2)c1	-6	1	-2	1	8
O=[N+]([O-])c1ccccc1N/N=C1\CC2CC=CC12 (centres undefined)	-2	61*	5	0.4	-1
Oc1ccc(C2=Nn3c(nnc3-c3ccco3)SC2)cc1O	2	70*	-26	0.3	19
COc1ccc(OC)c(NC(=O)C2CCCN(S(=O)(=O)c3ccc(-n4cnnn4)cc3)C2)c1 (centres undefined)	3	.	15	.	.
CN1CCN(c2ccc(C(=O)c3ccc(Br)cc3)cc2[N+](=O)[O-])CC1	9	6	-2	0.9	-2
COc1ccc(Cc2nnc(NC(=O)c3ccco3)s2)cc1	2	9	-16	0.9	12
O=C(CCN1C(=O)/C(=C/c2ccc(Cl)cc2)SC1=S)Nc1cccc(C(=O)O)c1	15	.	-26	.	.
O=C1COc2ccc(C(=O)COC(=O)/C=C/c3ccco3)cc2N1	-3	.	34	.	.
CCCNC(=S)N1CCC(Cc2ccccc2)CC1	-1	.	-5	.	.
O=C(C(=Cc1ccccc1)CN1CCCCC1)c1ccccc1	17	.	9	.	.
Cc1cc(O)c2c(c1)C(O)(C1OC(CO)C(O)C(O)C1O)c1cccc(O)c1C2=O (centres undefined)	0	13	16	0.9	17
CCc1ccc(NC(=O)NCC2CCN(c3ccc(OC)cc3)C2)cc1 (centres undefined)	10	.	46	.	.
Cc1ccc(Cc2c(-c3ccc(C#N)cc3)nc3ccc(Br)cn23)cc1	.	.	15	.	.
CCN(CC)CCCNC1=C(Cl)C(=O)c2ccccc2C1=O	1	22	-69	0.8	54*
N#CC1=C2SCN(Cc3ccccc3)CN2C(=O)CC1c1ccc2c(c1)OCO2 (centres undefined)	17	46	61*	0.5	-10
